Source: PubChem BioAssay (The Scripps Research Institute Molecular Screening Center)
CHO-K1 Ca antag: nonselective inhibitor or artifact in parental CHO-K1 cells; AID 602250; ATP-induced calcium, Fluo-8 fluorescence; 360,000 tested, 0.6% active; inhibition, % at 3 µM;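 active = inhibition above a per-plate cutoff, the plate's mean sample inhibition plus 3 SD, cut at about 24% in these data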
CHO-K1 Ca PAM: M1 PAM counterscreen hit in parental CHO-K1 cells | ATP EC20, Fluo-8 calcium fluorescence; 0% at ATP EC20, 100% at ATP max | activation, % at 3 µM | 360,000 tested, 0.02% active;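 active = activation above the run cutoff, the mean activation of all test compounds plus 3 SD, cut at about 40% in these data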;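 also: peak over basal fluorescence ratio in a 140 s read after ATP addition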
CHO parental Ca: counter-screen for OX1R antagonists: effect in parental CHO cells; parental CHO-K1, ATP-induced calcium, Fluo-8 fluorescence; inhibition, % at 5.6 µM; 330,000 tested, 0.63% active; AID 463079;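 active = inhibition above that plate's mean sample inhibition plus 3 SD, cut at about 26% in these data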
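Material – parental CHO cells · Reagent – ATP stimulus · Compound – single nominal dose of 5.6 µM per compound · Detection – Fluo-8 fluorescence · Read-out basis – percent inhibition of calcium signal · Controls – ATP-challenged DMSO wells low, unchallenged DMSO wells high · Repeats – no replicates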
OX1R antag-1: blocks the human orexin 1 receptor; O43613; CHO/OX1R cells, Fluo-8 calcium fluorescence, orexin A; inhibition, % at 5 µM; 330,000 tested, 0.43% active; AID 434989;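 active = inhibition above its plate's threshold, mean inhibition of all tested compounds on the plate plus 3 SD, cut at about 37% in these data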
Target sequence (O43613 whole entry, looked up): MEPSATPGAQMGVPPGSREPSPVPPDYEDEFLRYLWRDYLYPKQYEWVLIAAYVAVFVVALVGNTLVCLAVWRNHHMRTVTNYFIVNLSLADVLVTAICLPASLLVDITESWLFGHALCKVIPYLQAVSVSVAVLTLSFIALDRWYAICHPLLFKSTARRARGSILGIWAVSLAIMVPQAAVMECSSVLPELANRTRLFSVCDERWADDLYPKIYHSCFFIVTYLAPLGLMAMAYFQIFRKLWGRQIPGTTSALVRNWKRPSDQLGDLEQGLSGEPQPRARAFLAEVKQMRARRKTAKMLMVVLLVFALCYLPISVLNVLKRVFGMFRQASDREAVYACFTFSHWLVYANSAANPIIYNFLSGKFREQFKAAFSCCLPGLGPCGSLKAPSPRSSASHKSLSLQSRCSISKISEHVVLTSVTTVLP
OX1R antag-2: OX1R (human) antagonism; AID 485270; 330,000 tested, 1.8% active; O43613; OX1R-expressing cells, FRET antagonist read-out; inhibition, % at 6.6 µM; in the data active = inhibition mostly above about 38%, no sharp cut-off; inactive = mostly below about 40%
M1 ag parental: counter-screen for M1 agonists: effect in parental CHO-K1 cells; Fluo-8 calcium fluorescence; scaled to maximal ATP response, vehicle zero; activation, % at 3 µM; 360,000 tested, 0.48% active; AID 602248; in the data active = activation above about 15%;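 also: untransfected CHO-K1 host cells lacking M1 receptor as counterscreen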
A number is an active result; n = inactive; x = no result shown. Sampled rows, rich in hits. Any-hit rate of the full collection: about 2.9%.

SMILES | CHO-K1 Ca antag | CHO-K1 Ca PAM | CHO parental Ca | OX1R antag-1 | OX1R antag-2 | M1 ag parental
O=C(NNS(=O)(=O)c1ccccc1Cl)c1nn(-c2ccc(F)cc2)ccc1=O | n | n | n | n | n | n
Cc1nc(Nc2ccc3c(c2)OCCO3)c2oc3ccccc3c2n1 | n | n | n | n | 55.0 | n
Cn1c(CC(=O)NNC(=O)c2ccccc2[N+](=O)[O-])nc2ccccc21 | n | n | n | n | n | n
NC(=O)Nc1ccc(C(=O)OCC(=O)c2c[nH]c3ccccc23)cc1 | n | n | n | n | n | n
CC(C)(C)OC(=O)C[C@H]1C/C=C\C[C@@H](CC(=O)N(CCO)Cc2ccccc2)C(=O)NC[C@H](c2ccccc2)OC1=O | n | n | n | n | n | n
CCOC(=O)C1(C)NC(c2cccs2)C2C(=O)N(c3ccc(OC)cc3)C(=O)C21 (stereo unspecified) | n | n | n | n | n | n
O=C(c1cccc2ccccc12)N1CCCCC1 | n | n | n | n | n | n
CCOC(=O)N/N=C\c1ccc([N+](=O)[O-])s1 | n | n | n | n | 52 | n
COc1ccc2cc(C3=CCCC3(C)C(=O)O)ccc2c1 (stereo unspecified) | n | n | x | x | x | n
CC(Nc1nc(N2CCNCC2)nc2ccccc12)c1ccccc1 (stereo unspecified) | n | n | n | n | n | n
Cc1ccc2nc(-c3cccc(Br)c3)c(Cc3cccc(Cl)c3)n2c1 | n | n | x | x | x | n
CCO[C@@H]1OC(C(=O)NC2CC2)=C[C@H](c2csc3ccccc23)[C@H]1CCCO | n | n | n | n | n | n
Cc1cc(C)n(CC(=O)N/N=C/c2ccc([N+](=O)[O-])s2)n1 | n | n | n | n | 58 | n
Cc1cccc(Nc2ncnc(N)c2[N+](=O)[O-])n1 | n | n | n | n | 56.0 | n
Cc1occc1-c1nnc(SCC(=O)Nc2nc(C(C)(C)C)cs2)o1 | 30 | n | 36 | n | n | n
CCOc1ccc(NC(=O)CN2C(=O)NC(C)(c3ccc(OC(F)F)cc3)C2=O)cc1 (stereo unspecified) | n | n | n | n | n | 19
COc1ccc(C2=C(N)c3ccccc3C2=O)cc1 | n | n | n | n | 44.7 | n
CN(C)c1ccc(NC(=O)Nc2ccc3snnc3c2)cc1 | n | n | n | n | n | n
O=C(Nc1ccc(F)cc1)Nc1cc(OCC(F)(F)F)cc(OCC(F)(F)F)c1 | 32.1 | n | 40.2 | n | n | n
CCn1cc(Cl)c(C(=O)N2N=C(c3ccc4ccccc4c3)CC2c2ccccc2O)n1 (stereo unspecified) | n | n | 60 | n | n | n
Cc1cccc(OCC(=O)NC(C)C(=O)N/N=C/c2c(OCc3ccccc3)ccc3ccccc23)c1 (stereo unspecified) | n | n | n | n | 43 | n
COC(=O)c1c(NC(=O)c2nc3ccccc3s2)sc2c1CCN(C(C)=O)C2 | n | n | n | n | n | n
O=C(Nc1ccccc1)c1cc(S(=O)(=O)NCc2ccncc2)ccc1Cl | 24 | n | n | n | n | n
C[C@H](CO)N1C[C@H](C)[C@@H](CN(C)C(=O)Nc2ccc(C(F)(F)F)cc2)Oc2c(NC(=O)Nc3ccc(C(F)(F)F)cc3)cccc2C1=O | n | n | 41 | n | n | n
O=[N+]([O-])c1cccc(S(=O)(=O)NCCCN2CCOCC2)c1 | n | n | n | n | n | n
SMILES | CHO-K1 Ca antag | CHO-K1 Ca PAM | CHO parental Ca | OX1R antag-1 | OX1R antag-2 | M1 ag parental
COC(=O)c1sccc1NC(=O)c1ccc(C)cc1 | n | n | n | n | n | n
Cc1cccc(NC(=O)C2COc3ccccc3O2)c1 (stereo unspecified) | n | n | n | n | n | n
Cc1cc(C)nc(SCC(=O)c2cc3ccccc3oc2=O)n1 | n | n | n | n | n | n
Cn1cnnc1Sc1ccc(C(=O)OCC(=O)NC2CC2)cc1[N+](=O)[O-] | n | n | x | x | x | n
Nc1nnc(SCC(=O)NNC(=O)c2ccc([N+](=O)[O-])cc2)s1 | n | n | n | n | 36.0 | n
Cc1c(CCOC(=O)c2ccccc2)sc[n+]1Cc1ccccc1 | 26 | n | n | n | n | n
CCO/C(C)=N/n1c2nc3ccccc3nc2c2c(=O)n(CC(C)C)c(C)nc21 | n | n | n | n | 73 | n
COc1ccc(S(=O)(=O)N2CCOCC2)cc1Br | n | n | n | n | n | n
Cc1ccc(CN2CCC[C@]3(N[C@H](c4ccccc4)[C@@H]4C(=O)N(Cc5ccccc5)C(=O)[C@@H]43)C2=O)cc1 | 29 | n | x | x | x | n
COc1cc(C(=O)OCC(=O)Nc2sccc2C(N)=O)cc(OC)c1OC | n | n | n | n | n | n
Cc1cccc(-n2nnc(C(=O)Nc3ccc(F)cc3)c2N)c1 | n | n | n | n | n | n
CCOC(=O)C1=CCN(S(=O)(=O)c2ccccc2Br)C1c1ccc(Cl)c(Cl)c1 (stereo unspecified) | 29.2 | n | x | x | x | n
Cc1cc(C)n2nc(C(=O)N/N=C/c3cccs3)nc2n1 | n | n | n | n | 35 | n
Cc1nc2ccc(C(=O)Nc3ccc(N(C)C)cc3)cc2s1 | n | n | n | n | 61 | n
O=C(N/N=C/c1ccc(Cl)cc1Cl)c1ccc2nc[nH]c2c1 | n | n | n | n | 35 | n
CCc1noc(C)c1C(=O)Nc1nc(-c2ccc(OC)c(OC)c2)cs1 | n | n | n | n | 61 | n
CCOC(=O)N/N=C\c1ccc(C)s1 | n | n | n | n | n | n
CCCCCc1cc(O)c2c(C)cc(=O)oc2c1 | n | n | n | n | 43 | n
CC1(C)Oc2cc(N)c([N+](=O)[O-])cc2O1 | n | n | n | n | n | n
O=C(CSc1nnc(-c2cccs2)n1-c1ccccc1)N1CCOCC1 | 35 | n | n | n | n | n
COc1ccc(CCNC(=O)c2cc(-c3ccncc3)nc3c(Cl)cccc23)cc1OC | n | n | n | n | n | n
COc1ccc(CCC2CCNCC2)cc1 | n | n | n | n | n | n
CCN1/C(=C2\C(=O)N(c3ccccc3)N=C2C)C=Cc2cc(C)ccc21 | n | n | n | n | n | 24
Cc1ccc(C(=O)N/C(=C\c2cccnc2)C(=O)N2CCCC2)cc1 | n | n | n | n | n | n
O=C1c2cccc3c(N4CCCCC4)ccc(c23)C(=O)N1c1ccccc1O | 30 | n | 52 | 54 | n | 36
Clc1cccc(Cl)c1CON/C=N/c1ncnc2sccc12 | n | n | n | n | n | n
COc1ccccc1C(=O)N=Nc1c(O)[nH]c2ccc([N+](=O)[O-])cc12 | n | n | x | x | x | n
